From ChEMBL document CHEMBL1154529, “Conformationally constrained opioid ligands: the Dmt-Aba and Dmt-Aia versus Dmt-Tic scaffold” (Bioorg Med Chem Lett, 2009) come the findings set out here.

Residues, ends and D or L forms follow the SMILES beside them.

Assay [1] deals with Delta-type opioid receptor (Rattus norvegicus, UniProt P33533). The experiment in a line: Displacement of [3H]DPDPE from delta opioid receptor in Sprague-Dawley rat brain synaptosomal membranes. The assay is classed as cell membranes, Membrane. An outline of the steps: (§1)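 Radioligand competition in rat brain synaptosomal preparations. Peptides tested at five to eight graded doses, each assay in duplicate, repeated three to six times on several different synaptosomal preparations. Ki calculated by Cheng–Prusoff; mean ± SEM.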
Chain of Delta-type opioid receptor (Rattus norvegicus, UniProt P33533) (P33533 whole entry): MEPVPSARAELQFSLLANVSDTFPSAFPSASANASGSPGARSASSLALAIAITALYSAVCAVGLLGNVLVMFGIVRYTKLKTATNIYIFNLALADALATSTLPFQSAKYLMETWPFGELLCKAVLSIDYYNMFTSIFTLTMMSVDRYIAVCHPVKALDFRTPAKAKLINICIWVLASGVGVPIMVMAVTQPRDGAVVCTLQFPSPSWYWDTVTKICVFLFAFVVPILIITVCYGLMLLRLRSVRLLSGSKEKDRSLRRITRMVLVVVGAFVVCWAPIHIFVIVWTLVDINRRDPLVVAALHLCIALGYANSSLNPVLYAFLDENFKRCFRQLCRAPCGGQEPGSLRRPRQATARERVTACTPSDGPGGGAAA

The species entered for assay [2] is Rattus norvegicus. The experiment in a line: Selectivity ratio of Ki for Sprague-Dawley rat delta opioid receptor to Ki for Sprague-Dawley rat mu opioid receptor.
The target in assay [3] is Mu-type opioid receptor (Cavia porcellus, UniProt P97266). The experiment in a line: Agonist activity at mu opioid receptor in Hartley guinea pig assessed as inhibition of electrically evoked ileum contraction by GPI test. The assay is classed as functional, tissue-based. An outline of the steps: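 Isolated tissue bioassays: mouse vas deferens (delta) and guinea-pig ileum (mu). Agonism expressed as IC50 read from dose–response curves. Internal standards were deltorphin C (MVD) and dermorphin (GPI). Mean ± SEM of at least six fresh tissue samples.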
Chain of Mu-type opioid receptor (Cavia porcellus, UniProt P97266) (P97266 whole entry): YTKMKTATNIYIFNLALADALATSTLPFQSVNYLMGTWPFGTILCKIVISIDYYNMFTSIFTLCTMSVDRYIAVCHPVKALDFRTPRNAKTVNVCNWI

Assay [4] deals with Mu-type opioid receptor (Rattus norvegicus, UniProt P33535). In words: Displacement of [3H]DAMGO from mu opioid receptor in Sprague-Dawley rat brain synaptosomal membranes. In kind it is cell membranes, Membrane. An outline of the steps:
as §1

Assay [5] is filed under the species Rattus norvegicus. In words: Selectivity ratio of Ki for Sprague-Dawley rat mu opioid receptor to Ki for Sprague-Dawley rat delta opioid receptor.
Assay [6] deals with T1, Delta-type opioid receptor (Mus musculus, UniProt P32300). The experiment in a line: Antagonist activity at delta opioid receptor in mouse assessed as effect on electrically evoked vas-deferens contraction by MVD test. The assay is classed as functional. To be noted: read-out: pA2 (converted).
T1 sequence (P32300 whole entry): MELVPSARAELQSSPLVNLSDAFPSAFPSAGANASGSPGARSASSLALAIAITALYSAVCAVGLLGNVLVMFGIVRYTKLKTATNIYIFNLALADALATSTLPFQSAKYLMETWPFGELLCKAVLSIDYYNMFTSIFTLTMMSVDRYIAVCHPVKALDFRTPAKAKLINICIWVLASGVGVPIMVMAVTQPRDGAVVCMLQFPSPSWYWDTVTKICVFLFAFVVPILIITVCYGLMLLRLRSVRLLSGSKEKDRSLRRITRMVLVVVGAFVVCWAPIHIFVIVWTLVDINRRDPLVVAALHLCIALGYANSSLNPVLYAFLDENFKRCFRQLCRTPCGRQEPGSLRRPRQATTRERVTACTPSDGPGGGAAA
In assay [7] the target is T1, Delta-type opioid receptor. In words: Agonist activity at delta opioid receptor in mouse assessed as inhibition of electrically evoked vas-deferens contraction by MVD test.

Chain of Mu-type opioid receptor (Rattus norvegicus, UniProt P33535) (P33535 whole entry): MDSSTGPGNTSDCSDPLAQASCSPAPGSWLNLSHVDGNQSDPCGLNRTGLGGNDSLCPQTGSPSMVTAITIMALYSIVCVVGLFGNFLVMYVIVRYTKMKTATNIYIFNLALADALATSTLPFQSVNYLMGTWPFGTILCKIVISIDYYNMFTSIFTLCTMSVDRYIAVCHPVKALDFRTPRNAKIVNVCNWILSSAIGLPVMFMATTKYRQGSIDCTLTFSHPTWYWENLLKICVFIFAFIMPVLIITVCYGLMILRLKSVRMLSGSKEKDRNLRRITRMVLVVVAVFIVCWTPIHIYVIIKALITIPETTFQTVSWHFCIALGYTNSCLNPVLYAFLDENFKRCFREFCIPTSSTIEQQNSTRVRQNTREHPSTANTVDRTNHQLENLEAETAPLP

With `Cc1cc(O)cc(C)c1C[C@H](N)C(=O)N[C@H]1Cc2ccccc2CNC1=O`, the Ki stood at 368 nM in assay [1] and 12.4 nM in assay [4]. Also, the Ratio Ki in assay [2] was found to be 30. Moreover, the IC50 in assay [3] is 631 nM.

Regarding `Cc1cc(O)cc(C)c1C[C@H](N)C(=O)N[C@H]1Cc2c([nH]c3ccccc23)CN(CC(=O)NCc2ccccc2)C1=O`, the Ki was determined as 358 nM in assay [1] and 50 nM in assay [4]. In assay [2], the Ratio Ki is 7.2. Also, the IC50 in assay [3] was found to be 1800 nM.

With `Cc1cc(O)cc(C)c1C[C@@H](C(=O)N[C@@H]1Cc2c([nH]c3ccccc23)CN(CC(=O)O)C1=O)N(C)C`, the Ki in assay [1] stood at 1150 nM; in assay [4], 10100 nM. The Ratio Ki in assay [5] was found to be 8.8.

As to `Cc1cc(O)cc(C)c1C[C@H](N)C(=O)N[C@H]1Cc2ccccc2CN(CC(=O)NCc2ccccc2)C1=O`, the Ki in assay [1] came to 11 nM; in assay [4] it was 0.46 nM. Besides, the Ratio Ki in assay [2] is 24.

Turning to `Cc1cc(O)cc(C)c1C[C@H](N)C(=O)N[C@@H]1Cc2c([nH]c3ccccc23)CN(CC(=O)O)C1=O`, the Ki in assay [1] stood at 720 nM; in assay [4] it was 2900 nM. Besides, in assay [5], the Ratio Ki was 4.

Consider `Cc1cc(O)cc(C)c1C[C@@H](C(=O)N[C@H]1Cc2ccccc2CNC1=O)N(C)C`, for which the Kb in assay [6] was 63.1 nM. In addition, the Ki in assay [1] is 20.5 nM; in assay [4], 64.9 nM. Further, the Ratio Ki in assay [5] worked out at 3.2. The IC50 in assay [3] and in assay [7] was greater than 20000 nM in each case.

On to `Cc1cc(O)cc(C)c1C[C@H](N)C(=O)N[C@H]1Cc2c([nH]c3ccccc23)CN(CC(=O)O)C1=O`, for which the figures for the Ki in assay [1] and in assay [4] were 806 nM and 1450 nM, respectively. Besides, in assay [5], the Ratio Ki turned out to be 1.8. The IC50 in assay [3] is greater than 20000 nM.

Consider `Cc1cc(O)cc(C)c1C[C@H](N)C(=O)N1Cc2ccccc2C[C@H]1C(=O)NCC(=O)NCc1ccccc1` (HELM PEPTIDE1{[Cc1cc(O)cc(C)c1C[C@H](N)C(=O)[*:2]].[Tic].G.[c1ccc(CN[*:1])cc1]}$$$$V2.0), for which the Kb in assay [6] is 0.501 nM. The Ratio Ki in assay [5] stood at 5.2.

For `Cc1cc(O)cc(C)c1C[C@H](N)C(=O)N[C@H]1Cc2ccccc2CN([C@@H](CC(=O)O)C(=O)NCc2ccccc2)C1=O`, the results for the Ki in assay [1] and in assay [4] were 1480 nM and 630 nM, respectively. In assay [2], the Ratio Ki was 2.3.

As for `Cc1cc(O)cc(C)c1C[C@@H](C(=O)N[C@H]1Cc2c([nH]c3ccccc23)CN(CC(=O)O)C1=O)N(C)C`, the Kb in assay [6] is 5.01 nM. For the same compound, the Ki in assay [1] stood at 6.64 nM; in assay [4] it was 875 nM. The Ratio Ki in assay [5] was determined as 132. The IC50 in assay [3] and in assay [7] was greater than 20000 nM each time.

For the compound `Cc1cc(O)cc(C)c1C[C@@H](C(=O)N[C@@H]1Cc2c([nH]c3ccccc23)CN(CC(=O)NCc2ccccc2)C1=O)N(C)C`, the Ki was determined as 681 nM in assay [1] and 133 nM in assay [4]. Also, the Ratio Ki in assay [2] amounted to 5.

For `Cc1cc(O)cc(C)c1C[C@H](N)C(=O)N[C@@H]1Cc2c([nH]c3ccccc23)CN(CC(=O)NCc2ccccc2)C1=O`, the Ki in assay [1] worked out at 161 nM; in assay [4] it was 3.35 nM. Moreover, in assay [2], the Ratio Ki stood at 48. Also, the IC50 is 14.9 nM in assay [3] and 1500 nM in assay [7].

Turning to `Cc1cc(O)cc(C)c1C[C@H](N)C(=O)N[C@H]1Cc2ccccc2CN([C@@H](CCCCN)C(=O)NCc2ccccc2)C1=O`, the Ki in assay [1] was determined as 290 nM; in assay [4], 10.1 nM. Further, in assay [2], the Ratio Ki was 29. The IC50 in assay [3] amounted to 3270 nM.

Regarding `Cc1cc(O)cc(C)c1C[C@H](N)C(=O)N[C@H]1Cc2c([nH]c3ccccc23)CN(CC(=O)OCc2ccccc2)C1=O`, the Ki in assay [1] was found to be 4060 nM; in assay [4], 244 nM. Also, the Ratio Ki in assay [2] was 17.
